Measurements as given in the EternaBench riboswitch data.

System: MS2 coat protein
Assay: apparent Kd, MS2 coat protein; higher = weaker binding; RNA-MaP array; FMN 200 µM where present
How it was run: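 The apparent Kd is the median of filtered binding-curve fits, one per cluster, to green signal normalised to red-channel RNA signal and control-cluster median Fmax. The clusters were on Illumina sequencing chips, and stalled E. coli RNA polymerase had transcribed the designs on them. Titration used SNAP-549-labelled MS2 coat protein from 0.7 or 1.5 nM, doubling to 3 µM, without and then with constant ligand, in 100 mM Tris-HCl pH 7.5, 80 mM KCl, 4 mM MgCl2, BSA, DTT, yeast tRNA and Tween-20.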

[1] = designed as: OFF switch for flavin mononucleotide, no ligand
[2] = ligand present: flavin mononucleotide, designed as: OFF switch for flavin mononucleotide
[3] = designed as: ON switch for flavin mononucleotide, no ligand
[4] = ligand present: flavin mononucleotide, designed as: ON switch for flavin mononucleotide

Sequence | apparent Kd [1] | apparent Kd [2] | apparent Kd [3] | apparent Kd [4]
AACUCUGAGAAGGAUAUACAGUGCGAAAGGACAGUAGAAGGUUUCACAUGAGGAUCACCCAUGUCGAAUAGUGA | 24.7 nM | 33.8 nM |  | 
AACUGUCUAAAGGAUAUGCUGGAUUAAUAUCUGGCAGAAGGUUGGACAUGAGGAUCACCCAUGUAAAUACUACC | 21.6 nM | 70.1 nM |  | 
AAGAAACAUGAGGAUCACCCAUGUAAAUUUAAGAGAGGAUAUCGUACAUGGAAGAUUUAACGAGAAGGCUCUAGAA |  |  | 26 nM | 16.1 nM
AAGAAACAUGAGGAUCACCCAUGUCACCUCACACGAGGAUAUCUGAAUCGAUUAGAUUACGGAGAAGGCGUGAUAA |  |  | 27.5 nM | 20.6 nM
AAGAAGUCAGGAUAUCCUGCUCGUCACUUGCGUGAUGAGUAGGAGAAGGGACAUGAGGAUCACCCAUGUAAAGG | 137 nM | 267 nM |  | 
AAGAGCGAUUCUCCCUUCCUACAUGAGGAUCACCCAUGUACGAGAAGGCGCCGUGUAUACAACGGUGAGGAUAUCGUACGUUAC | 5.46 nM | 10.7 nM |  | 
AAGGAGUUAGGAUAUGCUGCUCGUCACUUGCGUGAUGAGUAGCAGAAGGAACAUGAGGAUCACCCAUGUAAAGA | 30.2 nM | 24.2 nM |  | 
AAGGAUAGAGGAUAUACAUAGAUACAGAUUCAUGUGGAACUACAUGAGGAUCACCCAUGUAGAAGGCUAUCCUA | 40.1 nM | 262 nM |  | 
AAGGCGCUAGCAGGAUAUGUACAUGAGGAUCACCCAUGUAAAUCUGUAUCUGGUGAAGCGCAAGUAUAGAAGGGCUAACGCUGG | 4.71 nM | 6.2 nM |  | 
AAGGCGUCAGGAUAUCCAAUAUAUGACAUGAGGAUCACCCAUGUUUCCACUCGUACCUCCGGAGAAGGGACGAAUA | 29.1 nM | 27.5 nM |  | 
AAGGGUACUUUCGGAACGACAUGAGGAUCACCCAUGUAGACUGAGGAUAUCUACUACUAAGGACGGGAGAAGGCAGUGUAAUGU | 18.1 nM | 17.8 nM |  | 
AAGGUCAUCUGAGGAUAUCGACCUCAAAGGCUACGAGAAGGCAGACUGACAUGAGGAUCACCCAUGUACCGGGAAGAUGCCUCC | 15.8 nM | 173 nM |  | 
AAGUCGACGGUGAGGAUAUUAGUUGAACGACAGAUUAAGAAGGUACAUGAGGAUCACCCAUGUGGGUAGUGUUG | 96 nM | 98.6 nM |  | 
AAGUCGUUAGGAUAUACAUGGAUAUACAUUUAUGUAGAACUACAUGAGGAUCACCCAUGUAGAAGGAACGAAUA | 38.2 nM | 54 nM |  | 
AAGUCUGGACGAGGAUAUCAGUUGUAUCUGGCAUCAACAUGAGGAUCACCCAUGUUGCAAUAGGGUGAGAAGGCGUUUGGGCAA |  |  | 278 nM | 29.7 nM
AAUAAACAUGAGGAUCACCCAUGUAAAUGGGUACAAGGAUAUGCGAAAAGAAACAAAGAAGCAGAAGGUGUAAAGA |  |  | 836 nM | 1040 nM
AAUAAACUCACAGGAUAUAGCAGAGGUCGCGCGAACUUACAGGCGACUAUGCUAGAAGGGUGACCACAUGAGGAUCACCCAUGU |  |  | 944 nM | 162 nM
AAUAAACUCACAGGAUAUAGCCGAGGUCGCGUGAACUUACAGGCGACGAGGCUAGAAGGGUGACCACAUGAGGAUCACCCAUGU |  |  | 985 nM | 106 nM
AAUAACAGAGGAUAUACAAAAAUAAAAGGAAACAAAAGAAAACAUGAGGAUCACCCAUGUAGAAGGCUGAAUAA | 21.1 nM | 18.9 nM |  | 
AAUAACAGAGGAUAUACUAUUUUAUGUAUUUAUUAUUUUGAACAUGAGGAUCACCCAUGUAGAAGGCUGAGUAA | 27.5 nM | 23.1 nM |  | 
AAUAACAGAGGAUAUACUGUUUUAUGUAUUUAUUAUUUUAAACAUGAGGAUCACCCAUGUAGAAGGCUGAGUAA | 24.6 nM | 23.4 nM |  | 

Sequence | apparent Kd [1] | apparent Kd [2] | apparent Kd [3] | apparent Kd [4]
AAUAACAGAGGAUAUACUGUUUUAUGUGUUUGUUGUUUUGAACAUGAGGAUCACCCAUGUAGAAGGCUGAUUGA | 40.2 nM | 41.3 nM |  | 
AAUAGGCUCGCGCAGGAUAUGGAUCAUUCCACAUGAGGAUCACCCAUGUUAAGGAGCCUUUGCAUCCAGAAGGGUGUUGGUCUUU |  |  | 97.2 nM | 17.9 nM
AAUAUAAAAGAGCUGGAUAAACUCACAUGAGGAUCACCCAUGUAGGAUAUCAGCACGAUAAGUGCUGAGAAGGACAACCAGCUC | 14.8 nM | 15.3 nM |  | 
AAUAUAAGAGCUGGUAAACUCAAAACAUGAGGAUCACCCAUGUAGGAUAUCAGCACGAUAAGUGCUGAGAAGGACAUCCAGCUC | 15 nM | 16.1 nM |  | 
AAUAUAGAGCUGGACUCAAAAUAAACAUGAGGAUCACCCAUGUAGGAUAUCAGCACGAUAAGUGCUGAGAAGGACAUCCAGCUC | 15.4 nM | 14.2 nM |  | 
AAUAUGAGCUGGAAUAAACCUAAAACAUGAGGAUCACCCAUGUAGGAUAUCAGCACGAUAAGUGCUGAGAAGGACAACCAGCUC | 14.4 nM | 13.9 nM |  | 
AAUAUGUGAGGAUAUAUCCACCGCGUAGGCUCGCGGUGACAAUAGAAGGUACAUGAGGAUCACCCAUGUAGGGA | 67.7 nM | 36.9 nM |  | 
AAUAUGUUAGGAUAUGCGAAGUCAGGACACACACUGACGAAGCAGAAGGAACAUGAGGAUCACCCAUGUAAAAA | 27.3 nM | 31.4 nM |  | 
AAUAUGUUGCAGAAGGUUAUUUUUAUAACGAUCCAUGUGACAUGAGGAUCACCCAUGUAAUUGAUGAAGGAUAUGCAAUAUAUU | 6.72 nM | 6.45 nM |  | 
AAUAUGUUGCAGAAGGUUAUUUUUAUAACGUUCCUCUUGACAUGAGGAUCACCCAUGUAAUUGUUGAAGGAUAUGCAAUAUAUU | 6.69 nM | 6.18 nM |  | 
AAUCAGUCAGGAUAUCGUUAAUUUAAUUGUUUGUUUUAGUUCGAGAAGGGACAUGAGGAUCACCCAUGUACUUA | 24.8 nM | 26.8 nM |  | 
AAUCUUUUUAUGGGAUUACAAUAUGAGGAUAUCAUUCAUUUAUACAUGAGGAUCACCCAUGUUACUGAGAAGGCAUAUAUAAUA |  |  |  | 11 nM
AAUGAAACUUAGAAGGCCUACAUGAGGAUCACCCAUGUGGCUUUAAGUGUAGGAGGAUAUGAGGAUGCGGGUAGGAACCCACGC | 6.37 nM | 14.8 nM |  | 
AAUGGCAUAGAGAAGGCGCCGCAGCUCUUCCUCCCAUCCCAACGACAUGAGGAUCACCCAUGUAGCGAGGAUAUCUAUACCGUC | 7.08 nM | 12.5 nM |  | 
AAUGUUUUCAUAGGAUAUUGACAUUUAUUUAUUCAAGAAGGAUGAUUACAUGAGGAUCACCCAUGUUAAAAUGGAUUAACUAGU | 54.4 nM | 162 nM |  | 
AAUUAAGAUCAAGGAUAUCACGUCGAAUAGACGUGAGAAGGUGAUCCAUACAUGAGGAUCACCCAUGUAUAACAUGAAUUAAUU |  |  | 923 nM | 170 nM
AAUUAAUUAAUACAUGAGGAUCACCCAUGUAAUUAUUAGAUCUAGGAUAUCAGCUCGUUUAGAGCUGAGAAGGAGAUCACAUGU |  |  | 19.2 nM | 14.6 nM
AAUUAGUGUGUGAGGAUAUUGGUGGAAUGACAUAUUAAGAAGGCACAUGAGGAUCACCCAUGUGGGAUGUCACG | 10.9 nM | 13.6 nM |  | 
AAUUAUUAUCGAGGAUAUCGUAUUGAAAUAAUAUGAGAAGGCGGGAUAAACAUGAGGAUCACCCAUGUGAGCCUGAUGCUUGUG | 19.2 nM | 35.4 nM |  | 
AAUUAUUAUUGAGGAUAUGGUAGUGAAACACUACCAGAAGGCGGUAUAAACAUGAGGAUCACCCAUGUGAGCCUGAUGCUUAUG | 24.2 nM | 44.2 nM |  | 
AAUUAUUUACAGAAGGAGUAAGAUUUUGUAUUACUAGGAUAUGUUAACAUGAGGAUCACCCAUGUGUUUGUAGGUUUUUUAUGU | 12.2 nM | 8.54 nM |  | 
